Experimental data taken from ChEMBL document CHEMBL4765226, “Identification of a Human Toll-Like Receptor (TLR) 8-Specific Agonist and a Functional Pan-TLR Inhibitor in 2-Aminoimidazoles” (J Med Chem, 2016).
Active and inactive are the calls of the source.

Legend:
Assay type in all cases: cell-based
[1] = target: Toll-like receptor 2 (Homo sapiens, UniProt O60603); test: Agonist activity at human TLR2 stably expressed in HEK293 cells cotransfected with secreted alkaline phosphatase assessed as induction of NFkappaB activation by quanti-blue SEAP reporter gene based spectrophotometric method
Sequence of Toll-like receptor 2 (O60603 whole entry): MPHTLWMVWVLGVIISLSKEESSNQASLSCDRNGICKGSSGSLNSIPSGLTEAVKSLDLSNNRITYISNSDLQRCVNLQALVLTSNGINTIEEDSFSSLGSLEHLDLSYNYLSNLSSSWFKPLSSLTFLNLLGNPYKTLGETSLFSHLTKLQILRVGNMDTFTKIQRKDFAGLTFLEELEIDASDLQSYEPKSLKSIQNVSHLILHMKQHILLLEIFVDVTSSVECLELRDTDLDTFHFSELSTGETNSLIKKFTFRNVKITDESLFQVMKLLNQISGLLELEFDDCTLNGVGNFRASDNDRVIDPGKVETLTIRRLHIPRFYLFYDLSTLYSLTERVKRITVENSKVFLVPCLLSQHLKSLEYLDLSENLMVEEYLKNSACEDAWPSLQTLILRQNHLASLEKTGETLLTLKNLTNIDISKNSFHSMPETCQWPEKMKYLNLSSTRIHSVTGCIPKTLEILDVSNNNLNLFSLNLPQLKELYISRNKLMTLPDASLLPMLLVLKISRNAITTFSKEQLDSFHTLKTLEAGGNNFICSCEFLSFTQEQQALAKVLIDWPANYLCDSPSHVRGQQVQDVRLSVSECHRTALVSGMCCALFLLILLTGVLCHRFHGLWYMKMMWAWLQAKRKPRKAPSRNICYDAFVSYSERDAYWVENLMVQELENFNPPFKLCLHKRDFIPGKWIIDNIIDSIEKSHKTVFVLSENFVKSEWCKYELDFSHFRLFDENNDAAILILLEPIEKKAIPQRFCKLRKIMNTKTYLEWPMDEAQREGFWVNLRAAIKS
Procedure, shortened: (§1)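 HEK293 cells stably co-transfected with the matching human TLR (2, 3, 4, 5, 7, 8 or 9) and NF-κB/AP-1-driven secreted alkaline phosphatase were kept in selection medium. About 10^5 cells/ml were incubated with graded concentrations of stimulus. sAP was read at 620 nm with a chromogen in detection medium. EC50 came from four-parameter logistic fits on quadruplicates.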

[2] = target: Toll-like receptor 3 (Homo sapiens) (UniProt O15455); test: Agonist activity at human TLR3 stably expressed in HEK293 cells cotransfected with secreted alkaline phosphatase assessed as induction of NFkappaB activation by quanti-blue SEAP reporter gene based spectrophotometric method; procedure, shortened: as §1
Sequence of Toll-like receptor 3 (Homo sapiens) (O15455 whole entry): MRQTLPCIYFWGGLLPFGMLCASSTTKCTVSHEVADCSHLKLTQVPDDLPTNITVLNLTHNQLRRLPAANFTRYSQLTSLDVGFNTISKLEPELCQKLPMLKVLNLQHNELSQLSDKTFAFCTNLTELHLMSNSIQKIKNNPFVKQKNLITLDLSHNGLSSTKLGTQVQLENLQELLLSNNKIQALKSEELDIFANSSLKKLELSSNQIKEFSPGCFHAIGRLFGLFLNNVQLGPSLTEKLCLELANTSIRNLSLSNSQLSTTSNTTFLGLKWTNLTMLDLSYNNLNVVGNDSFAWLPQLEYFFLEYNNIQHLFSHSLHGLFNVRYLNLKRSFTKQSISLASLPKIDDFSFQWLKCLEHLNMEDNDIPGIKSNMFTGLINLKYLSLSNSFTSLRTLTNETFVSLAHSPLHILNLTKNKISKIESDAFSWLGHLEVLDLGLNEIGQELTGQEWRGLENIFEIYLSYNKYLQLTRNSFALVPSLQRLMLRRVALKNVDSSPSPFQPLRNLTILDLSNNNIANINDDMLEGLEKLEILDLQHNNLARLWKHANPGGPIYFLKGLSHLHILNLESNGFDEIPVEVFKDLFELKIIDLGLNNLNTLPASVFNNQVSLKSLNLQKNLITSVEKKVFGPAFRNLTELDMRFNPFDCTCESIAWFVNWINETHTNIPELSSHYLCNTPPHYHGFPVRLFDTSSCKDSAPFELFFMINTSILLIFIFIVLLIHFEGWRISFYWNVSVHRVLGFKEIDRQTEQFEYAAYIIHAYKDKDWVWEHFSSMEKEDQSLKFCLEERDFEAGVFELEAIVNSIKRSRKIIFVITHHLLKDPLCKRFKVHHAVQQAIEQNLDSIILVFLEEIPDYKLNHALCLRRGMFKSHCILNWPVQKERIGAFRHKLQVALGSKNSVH

[3] = target: T1, Toll-like receptor 7 (Homo sapiens) (UniProt Q9NYK1); test: Agonist activity at human TLR7 stably expressed in HEK293 cells cotransfected with secreted alkaline phosphatase assessed as induction of NFkappaB activation by quanti-blue SEAP reporter gene based spectrophotometric method; procedure, shortened: as §1
T1 sequence (whole entry): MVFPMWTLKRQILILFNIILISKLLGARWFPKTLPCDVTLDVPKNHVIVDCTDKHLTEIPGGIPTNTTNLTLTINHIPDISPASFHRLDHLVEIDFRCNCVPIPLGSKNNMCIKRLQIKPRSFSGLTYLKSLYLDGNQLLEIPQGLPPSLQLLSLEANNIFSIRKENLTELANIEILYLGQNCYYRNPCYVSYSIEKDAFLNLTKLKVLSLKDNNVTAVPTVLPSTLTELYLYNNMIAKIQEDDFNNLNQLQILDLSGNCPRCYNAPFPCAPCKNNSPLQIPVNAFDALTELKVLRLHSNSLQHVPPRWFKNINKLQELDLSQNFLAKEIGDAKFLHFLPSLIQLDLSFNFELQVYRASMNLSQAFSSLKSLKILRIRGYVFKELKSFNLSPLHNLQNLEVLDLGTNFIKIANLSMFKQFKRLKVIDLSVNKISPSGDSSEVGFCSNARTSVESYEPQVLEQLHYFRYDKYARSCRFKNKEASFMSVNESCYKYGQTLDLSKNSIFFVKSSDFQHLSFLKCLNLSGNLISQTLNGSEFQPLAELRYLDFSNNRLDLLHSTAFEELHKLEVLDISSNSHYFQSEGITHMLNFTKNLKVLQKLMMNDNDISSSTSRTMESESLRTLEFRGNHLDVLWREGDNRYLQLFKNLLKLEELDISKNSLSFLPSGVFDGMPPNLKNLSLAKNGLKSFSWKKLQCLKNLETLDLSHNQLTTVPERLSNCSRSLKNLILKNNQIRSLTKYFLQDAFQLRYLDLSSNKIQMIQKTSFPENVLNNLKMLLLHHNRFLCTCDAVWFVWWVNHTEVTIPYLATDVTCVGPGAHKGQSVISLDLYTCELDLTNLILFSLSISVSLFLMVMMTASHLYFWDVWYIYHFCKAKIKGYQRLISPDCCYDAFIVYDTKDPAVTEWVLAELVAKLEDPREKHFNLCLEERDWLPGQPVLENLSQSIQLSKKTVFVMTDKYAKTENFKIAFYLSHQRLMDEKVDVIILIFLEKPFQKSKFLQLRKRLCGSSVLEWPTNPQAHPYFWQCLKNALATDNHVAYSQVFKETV

Measured: Activity

CCCCCn1ccnc1N
inactive: [1] | [2] | [3]

CCCCCn1cc(-c2cccc(C(F)(F)F)c2)nc1N
inactive: [1] | [2] | [3]

CCCCCn1cc(-c2ccc(Cl)cc2)nc1N
inactive: [1] | [2] | [3]

CCCCCn1cc(-c2c(C)cccc2C)nc1N
inactive: [1] | [2] | [3]

CCCCCn1cc(-c2c(C)noc2C)nc1N
inactive: [1] | [2] | [3]

CCCCCn1cc(-c2cccc3ccccc23)nc1N
inactive: [1] | [2] | [3]

CCCCCn1cc(-c2cccc(C)c2OC)nc1N
inactive: [1] | [2] | [3]

CCCCCn1cc(-c2ccc(C(N)=O)cc2)nc1N
inactive: [1] | [2] | [3]

CCCCCn1cc(-c2ccc(C)cc2C)nc1N
inactive: [1] | [2] | [3]

CCCCCn1cc(-c2ccc(C(F)(F)F)cc2)nc1N
inactive: [1] | [2] | [3]

CCCCCn1cc(-c2ccc(C(=O)OC)cc2)nc1N
inactive: [1] | [2] | [3]

CCCCCn1cc(Cc2ccccc2)nc1N
inactive: [1] | [2] | [3]

CCCCCn1cc(-c2cccnc2)nc1N
inactive: [1] | [2] | [3]

CCCCCn1cc(-c2cccc(OC)c2OC)nc1N
inactive: [1] | [2] | [3]

CCCCCn1cc(CCc2ccccc2)nc1N
inactive: [1] | [2] | [3]

CCCCCn1cc(-c2ccccc2CC)nc1N
inactive: [1] | [2] | [3]

CCCCCn1cc(-c2ccccc2OC)nc1N
inactive: [1] | [2] | [3]

CCCCCn1cc(-c2cc(OC)c(OC)c(OC)c2)nc1N
inactive: [1] | [2] | [3]

CCCCCn1cc(-c2cccc(OC)c2)nc1N
inactive: [1] | [2] | [3]

CCCCCn1cc(-c2ccc(OC)cc2C)nc1N
inactive: [1] | [2] | [3]

CCCCCn1c(N)nc(-c2ccccc2)c1-c1ccccc1
inactive: [1] | [2] | [3]

CCCCCn1cc(-c2ccc(OC)cc2)nc1N
inactive: [1] | [2] | [3]
